From ChEMBL document CHEMBL3259819, “Antimicrobial peptides from skin secretions of Hypsiboas pulchellus (Anura: Hylidae)” (J Nat Prod, 2014)
≈ marks a conversion by molar mass, not a printed value. Where a SMILES comes first, the peptide text is derived from it.

How the values were obtained:
Pseudomonas aeruginosa = experiment: Antimicrobial activity against Pseudomonas aeruginosa; assay type: functional
Escherichia coli [1] = experiment: Antimicrobial activity against Escherichia coli; assay type: functional
Staphylococcus aureus [2] = experiment: Antimicrobial activity against Staphylococcus aureus; assay type: functional
Enterococcus faecalis = experiment: Antimicrobial activity against Enterococcus faecalis; assay type: functional
[3] = Toxicity in erythrocytes (unknown origin) assessed as hemolytic activity; assay type: cell-based, Erythrocyte; details: read-out: HD50 (the source's name)
Outline: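 Human erythrocytes from heparinised blood, spun 3000 rpm for 10 min after three saline washes, used at 0.4% (v/v) in isotonic saline. Equal volumes incubated with increasing concentrations (0.4 to 4.4 mg/mL for extracts) for 60 min at 37 °C. Cells spun at 3000 rpm for 5 min and supernatant A405 read. Lysis by 1% Triton X-100 served as 100%.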

Bacillus subtilis = experiment: Antimicrobial activity against Bacillus subtilis; assay type: functional
[4] = Hemolytic activity in human erythrocytes at 320 uM after 60 mins; assay type: ADME, cell-based, Erythrocyte; details: read-out: Activity
Outline: (§1)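 Human erythrocytes came from heparinized blood, were washed three times in saline and pelleted, then suspended at 0.4% (v/v) in isotonic saline. 1 mL cells was mixed with 1 mL peptide dilution and held 60 min at 37 °C. After centrifugation, supernatant absorbance was read at 405 nm, with lysis by 1% Triton X-100 set as 100%.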

[5] = Therapeutic index, ratio of hemolytic activity in human erythrocytes assessed as lowest concentration required for hemolysis to MIC for Staphylococcus aureus; assay type: cell-based; details: read-out: TI
Outline: (§2)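 TI is the lowest hemolytic concentration divided by the MIC, calculated per peptide and strain. LHC is the lowest peptide concentration giving 100% hemolysis of human erythrocytes (60 min, 37 °C). Where 100% hemolysis was not reached at 320 μM, 640 μM was used. MICs came from microtiter broth dilution against E. coli ATCC 25922 or S. aureus ATCC 25929.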

[6] = Hemolytic activity in human erythrocytes assessed as lowest concentration required to hemolysis after 60 mins; assay type: ADME, cell-based; details: erythrocyte, 1 h; outline: as §1
Staphylococcus aureus [7] = experiment: Antimicrobial activity against Staphylococcus aureus ATCC 25929 after 18 to 24 hrs by microtitre dilution method; assay type: functional
Outline: (§3)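 Modified microtiter broth dilution (Hancock method for AMPs). Strains were activated 24 h at 37 °C in Mueller-Hinton broth, and the inoculum was set to 5 × 10^7 cfu/mL. Tests ran in diluted MHB for 18 to 24 h at 37 °C. Peptides were solubilised in water with 10% acetic acid; the top assay concentration was 1280 μg/mL. MIC is the lowest concentration inhibiting growth.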

[8] = Therapeutic index, ratio of hemolytic activity in human erythrocytes assessed as lowest concentration required for hemolysis to MIC for Escherichia coli; assay type: cell-based; details: read-out: TI; outline: as §2
Escherichia coli [9] = experiment: Antimicrobial activity against Escherichia coli ATCC 25922 after 18 to 24 hrs by microtitre dilution method; assay type: functional; outline: as §3
[10] = Hemolytic activity in human erythrocytes at 20 uM after 60 mins; assay type: ADME, cell-based, Erythrocyte; details: read-out: Activity; outline: as §1

CC(C)C[C@H](NC(=O)[C@H](C)NC(=O)[C@@H](NC(=O)[C@H](CCCCN)NC(=O)CNC(=O)[C@@H](NC(=O)[C@@H](NC(=O)[C@H](CCCCN)NC(=O)CNC(=O)[C@H](CC(C)C)NC(=O)[C@H](CO)NC(=O)[C@H](CCCCN)NC(=O)[C@H](CC(C)C)NC(=O)[C@H](CCCCN)NC(=O)[C@H](CC(=O)O)NC(=O)[C@H](CC(C)C)NC(=O)[C@H](Cc1c[nH]c2ccccc12)NC(=O)[C@H](C)N)C(C)C)C(C)C)C(C)C)C(=O)NCC(=O)N[C@H](C(=O)N[C@@H](C)C(=O)N[C@@H](CCC(N)=O)C(=O)N[C@@H](CC(N)=O)C(=O)N[C@@H](Cc1ccc(O)cc1)C(=O)N[C@@H](CC(C)C)C(=O)N[C@@H](CC(N)=O)C(=O)N1CCC[C@H]1C(=O)N[C@@H](CCC(N)=O)C(=O)N[C@@H](CCC(N)=O)C(=O)O)C(C)C (H-AWLDKLKSLGKVVGKVALGVAQNYLNPQQ-OH)
MIC (Pseudomonas aeruginosa): 10 µM (≈ 31.4 µg/mL)
MIC (Escherichia coli [1]): 5 µM (≈ 15.7 µg/mL)
MIC (Staphylococcus aureus [2]): 20 µM (≈ 62.8 µg/mL)

CC[C@H](C)[C@H](NC(=O)CN)C(=O)N[C@@H](CC(C)C)C(=O)N[C@@H](CC(=O)O)C(=O)N[C@@H](C)C(=O)N[C@H](C(=O)N[C@@H](CCCCN)C(=O)N[C@@H](C)C(=O)N[C@H](C(=O)N[C@@H](C)C(=O)N[C@@H](CCCCN)C(=O)N[C@@H](C)C(=O)N[C@@H](C)C(=O)NCC(=O)O)[C@@H](C)CC)[C@@H](C)CC (H-GILDAIKAIAKAAG-OH)
MIC (Pseudomonas aeruginosa): 64 µM (≈ 83.9 µg/mL)
MIC (Escherichia coli [1]): 32 µM (≈ 42 µg/mL)
MIC (Staphylococcus aureus [2]): 8 µM (≈ 10.5 µg/mL)

CC[C@H](C)[C@H](N)C(=O)N[C@@H](Cc1ccccc1)C(=O)NCC(=O)N[C@@H](C)C(=O)N[C@H](C(=O)N[C@@H](CC(C)C)C(=O)N1CCC[C@H]1C(=O)N[C@@H](CC(C)C)C(=O)N[C@@H](C)C(=O)N[C@@H](CC(C)C)C(=O)NCC(=O)N[C@@H](C)C(=O)N[C@@H](CC(C)C)C(=O)N[C@@H](CCCCN)C(=O)N[C@@H](CC(N)=O)C(=O)N[C@@H](CC(C)C)C(=O)N[C@H](C(=O)N[C@@H](CCCCN)C(=O)O)[C@@H](C)CC)[C@@H](C)CC (H-IFGAILPLALGALKNLIK-OH)
MIC (Pseudomonas aeruginosa): 64 µM (≈ 119 µg/mL)
MIC (Escherichia coli [1]): 32 µM (≈ 59.7 µg/mL)
MIC (Staphylococcus aureus [2]): 8 µM (≈ 14.9 µg/mL)
MIC (Enterococcus faecalis): 16 µM (≈ 29.8 µg/mL)
HC50 [3]: 18 µM
MIC (Bacillus subtilis): 8 µM (≈ 14.9 µg/mL)

CC(C)C[C@H](NC(=O)[C@H](CO)NC(=O)[C@@H]1CCCN1C(=O)[C@H](CO)NC(=O)[C@H](CC(C)C)NC(=O)[C@@H](N)CCCCN)C(=O)NCC(=O)N1CCC[C@H]1C(=O)N[C@H](C(=O)N[C@@H](CO)C(=O)N[C@@H](CCCCN)C(=O)NCC(=O)N[C@@H](CCCCN)C(=O)N[C@@H](CC(C)C)C(=O)N[C@@H](CC(C)C)C(=O)N[C@@H](C)C(=O)NCC(=O)N[C@@H](CCC(N)=O)C(=O)N[C@@H](CCCNC(=N)N)C(N)=O)C(C)C (H-KLSPSLGPVSKGKLLAGQR-NH2)
hemolysis at 1 h, 320 µM [4]: 100%
selectivity ratio [5]: 4.9
MHC [6]: 320 µM
MIC (Staphylococcus aureus [7]): 66 µM (≈ 128 µg/mL)
selectivity ratio [8]: 9.7
MIC (Escherichia coli [9]): 33 µM (≈ 63.9 µg/mL)

CC(C)C[C@H](NC(=O)CNC(=O)[C@H](C)NC(=O)[C@H](CC(C)C)NC(=O)[C@H](CC(C)C)NC(=O)[C@@H](NC(=O)[C@H](CCCCN)NC(=O)[C@H](CC(C)C)NC(=O)[C@H](CC(C)C)NC(=O)[C@H](C)NC(=O)[C@@H]1CCCN1C(=O)[C@H](CC(C)C)NC(=O)[C@H](C)NC(=O)[C@@H](NC(=O)CNC(=O)[C@H](CC(C)C)NC(=O)[C@@H](N)CCCNC(=N)N)[C@@H](C)O)[C@@H](C)O)C(=O)N[C@@H](CC(N)=O)C(=O)NCC(N)=O (H-RLGTALPALLKTLLAGLNG-NH2)
selectivity ratio [5]: 1.5
MHC [6]: 25 µM
MIC (Staphylococcus aureus [7]): 17 µM (≈ 32.2 µg/mL)
hemolysis at 1 h, 20 µM [10]: > 90%
selectivity ratio [8]: 1.5
MIC (Escherichia coli [9]): 17 µM (≈ 32.2 µg/mL)

CC(C)C[C@H](NC(=O)[C@H](CC(C)C)NC(=O)[C@@H](NC(=O)[C@@H]1CCCN1C(=O)[C@H](CCCCN)NC(=O)[C@@H](N)[C@@H](C)O)[C@@H](C)O)C(=O)NCC(=O)N[C@@H](CC(C)C)C(=O)N1CCC[C@H]1C(=O)N[C@@H](CC(C)C)C(=O)NCC(=O)N[C@@H](C)C(=O)NCC(=O)N1CCC[C@H]1C(=O)N[C@@H](C)C(=O)N[C@@H](C)C(=O)NCC(=O)N1CCC[C@H]1C(=O)NCC(=O)N[C@@H](CCCCN)C(=O)N[C@@H](CCCNC(=N)N)C(N)=O (H-TKPTLLGLPLGAGPAAGPGKR-NH2)
hemolysis at 1 h, 320 µM [4]: ≤ 12%
selectivity ratio [5]: 80
MHC [6]: 640 µM
MIC (Staphylococcus aureus [7]): 8 µM (≈ 15.8 µg/mL)
selectivity ratio [8]: 40
MIC (Escherichia coli [9]): 16 µM (≈ 31.5 µg/mL)
